Measurements taken from ChEMBL document CHEMBL1649496, “Piperaquine pharmacodynamics and parasite viability in a murine malaria model” (Antimicrob Agents Chemother, 2009).

Assays:
[1] = Plasma concentration in Swiss mouse infected with Plasmodium berghei ANKA at 90 mg/kg, ip after 25 days; format: ADME, organism-based; design: dose 90 mg/kg, route intraperitoneal
In short: (§1)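 Infected Swiss mice (n = 4) were dosed with 90 mg/kg piperaquine phosphate i.p. at day 0. Plasma was taken by cardiac puncture, centrifuged at 3,000 x g for 5 min and stored at –80°C. Drug was measured by a validated HPLC assay (LOQ 1.6 µg/liter, LOD 0.7 µg/liter, CV <12%). Values are mean ± SD.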

[2] = Plasma concentration in Swiss mouse infected with Plasmodium berghei ANKA at 90 mg/kg, ip after 40 days; format: ADME, organism-based; design: dose 90 mg/kg, route intraperitoneal; in short: as §1
Plasmodium berghei [3] = assay: Antiplasmodial activity against Plasmodium berghei ANKA infected in Swiss mouse assessed as assessed as time required for parasite recrudescence at 90 mg/kg, ip; format: functional; details: route intraperitoneal
Plasmodium berghei [4] = assay: Antiplasmodial activity against Plasmodium berghei ANKA infected in Swiss mouse assessed as parasitemia at 90 mg/kg, ip administered 5 days after infection measured up to 25 days; format: functional; details: route intraperitoneal
In short: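 Donor blood from previously infected, treated mice was taken by cardiac puncture and the red cells washed three times in 0.9% NaCl. A 1:5 dilution (<10^5 parasites) was given i.p. to naive male mice (5 weeks; n = 5 per donor). Five days later, three mice per group received a single 90 mg/kg i.p. dose of piperaquine phosphate and two stayed untreated. Giemsa smears were read twice daily.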

Plasmodium berghei [5] = assay: Antiplasmodial activity against Plasmodium berghei ANKA infected in Swiss mouse assessed as parasitemia at 90 mg/kg, ip measured on day 13 postinfection; format: functional; details: route intraperitoneal
In short: (§2)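 Male Swiss mice (5–6 weeks) infected i.p. with 10^7 P. berghei ANKA-parasitized erythrocytes taken from passage BALB/c mice and diluted in citrate-phosphate-dextrose. At 64 h (3–5% parasitemia confirmed by thin film), piperaquine phosphate was given once i.p. at 90 mg/kg in 50% glycerol/30% isotonic phosphate buffer pH 7.1/20% polysorbate 80. Parasitemia was read from May-Grunwald Giemsa tail-blood smears (mean ± SD) and tracked from dosing (day 0).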

Plasmodium berghei [6] = assay: Antiplasmodial activity against Plasmodium berghei ANKA infected in Swiss mouse assessed as parasitemia at 90 mg/kg, ip measured on day 90 postinfection; format: functional; details: route intraperitoneal; in short: as §2
Plasmodium berghei [7] = assay: Antiplasmodial activity against Plasmodium berghei ANKA infected in Swiss mouse assessed as parasitemia at 90 mg/kg, ip measured on day 60 postinfection; format: functional; details: route intraperitoneal; in short: as §2
Plasmodium berghei [8] = assay: Antiplasmodial activity against Plasmodium berghei ANKA infected in Swiss mouse assessed as median survival time at 90 mg/kg, ip administered 5 days after infection; format: functional; details: route intraperitoneal
In short: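 Naive male Swiss mice (5 weeks, n = 5 per donor) inoculated i.p. with 200 µl of a 1:5 dilution of saline-washed, buffy-coat-depleted red cells from PQP-treated infected donor mice (<105 parasites). Five days later three mice per cohort received single i.p. 90 mg/kg PQP in glycerol/phosphate buffer pH 7.1/polysorbate 80; two left untreated. Parasitemia by Giemsa thin films twice daily; median survival recorded.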

[9] = Plasma concentration in Swiss mouse infected with Plasmodium berghei ANKA at 90 mg/kg, ip after 60 days; format: ADME, organism-based; design: dose 90 mg/kg, route intraperitoneal; in short: as §1
Plasmodium berghei [10] = assay: Antiplasmodial activity against Plasmodium berghei ANKA infected in Swiss mouse assessed as parasitemia at 90 mg/kg, ip measured on day 40 postinfection; format: functional; details: route intraperitoneal; in short: as §2
Plasmodium berghei [11] = assay: Antiplasmodial activity against Plasmodium berghei ANKA infected in Swiss mouse assessed as parasitemia at 90 mg/kg, ip measured on day 25 postinfection; format: functional; details: route intraperitoneal; in short: as §2

Q: Which concentration at 600 h [1] does the source give for `Clc1ccc2c(N3CCN(CCCN4CCN(c5ccnc6cc(Cl)ccc56)CC4)CC3)ccnc2c1.O=P(O)(O)O` [PIPERAQUINE PHOSPHATE] here?
A: The concentration at 600 h was 15 ng/mL.

Q: And the concentration at 960 h [2]?
A: The concentration at 960 h was 11 ng/mL.

Q: What about the Time (Plasmodium berghei [3]) of the same compound?
A: Its Time is 7 days.

Q: And the Activity (Plasmodium berghei [4])?
A: Its Activity is 10%.

Q: And the Activity (Plasmodium berghei [5])?
A: The Activity was 1.32%.

Q: And the Activity (Plasmodium berghei [6])?
A: The Activity was 0.9%.

Q: And the Activity (Plasmodium berghei [7])?
A: Its Activity is 0.3%.

Q: What about the MST (Plasmodium berghei [8]) of the same compound?
A: The MST was 19 days.

Q: And the concentration at 1440 h [9]?
A: Its concentration at 1440 h is 2 ng/mL.

Q: And the Activity (Plasmodium berghei [10])?
A: The Activity was 0.1%.

Q: What about the Activity (Plasmodium berghei [11]) of the same compound?
A: Its Activity is under 0.015%.
